Reference: ChEMBL document CHEMBL3621107, “Ring fusion strategy for synthesis and lead optimization of sulfur-substituted anthra[1,2-c][1,2,5]thiadiazole-6,11-dione derivatives as promising scaffold of antitumor agents” (Eur J Med Chem, 2015)

Assays:
Type in all cases: functional
Malme-3M = assay: Cytotoxicity against human MALME-3M cells assessed as cell growth at 10 uM after 48 hrs by SRB assay relative to control; settings: read-out: Activity
Outline: (§1)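 First-stage NCI-60 screen by the NCI Developmental Therapeutics Program. Each compound was tested once at a single concentration of 10 μM against the 60-cell-line panel. Growth percentage was reported for each cell line.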

SK-MEL-2 = assay: Cytotoxicity against human SK-MEL-2 cells assessed as cell growth at 10 uM after 48 hrs by SRB assay relative to control; settings: SK-MEL-2, 48 h, read-out: Activity
Outline: (§2)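 First-stage NCI DTP one-dose screen against the 60 human tumour cell line panel. Compounds were tested at a single 10 μM level, and results are given as growth percentage.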

SK-MEL-5 = assay: Cytotoxicity against human SK-MEL-5 cells assessed as cell growth at 10 uM after 48 hrs by SRB assay relative to control; settings: SK-MEL-5, 48 h, read-out: Activity; outline: as §2
UACC-62 = assay: Cytotoxicity against human UACC62 cells assessed as cell growth at 10 uM after 48 hrs by SRB assay relative to control; settings: UACC-62, 48 h, read-out: Activity
Outline: (§3)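 NCI-60 one-dose screen run by NCI DTP: each cell line exposed to a single 10 µM dose, and percentage growth recorded against untreated growth.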

IGROV-1 = assay: Cytotoxicity against human IGROV1 cells assessed as cell growth at 10 uM after 48 hrs by SRB assay relative to control; settings: IGROV-1, 48 h, read-out: Activity; outline: as §1
OVCAR-3 = assay: Cytotoxicity against human OVCAR3 cells assessed as cell growth at 10 uM after 48 hrs by SRB assay relative to control; settings: OVCAR-3, 48 h, read-out: Activity; outline: as §2
OVCAR-4 = assay: Cytotoxicity against human OVCAR4 cells assessed as cell growth at 10 uM after 48 hrs by SRB assay relative to control; settings: OVCAR-4, 48 h, read-out: Activity; outline: as §2
NCI/ADR-RES = assay: Cytotoxicity against human NCI/ADR-RES cells assessed as cell growth at 10 uM after 48 hrs by SRB assay relative to control; settings: read-out: Activity; outline: as §2
786-0 = assay: Cytotoxicity against human 786-0 cells assessed as cell growth at 10 uM after 48 hrs by SRB assay relative to control; settings: 786-0, 48 h, read-out: Activity; outline: as §1
CAKI-1 = assay: Cytotoxicity against human Caki1 cells assessed as cell growth at 10 uM after 48 hrs by SRB assay relative to control; settings: CAKI-1, 48 h, read-out: Activity; outline: as §1
RXF 393 = assay: Cytotoxicity against human RXF393 cells assessed as cell growth at 10 uM after 48 hrs by SRB assay relative to control; settings: RXF 393, 48 h, read-out: Activity; outline: as §2
TK-10 = assay: Cytotoxicity against human TK10 cells assessed as cell growth at 10 uM after 48 hrs by SRB assay relative to control; settings: TK-10, 48 h, read-out: Activity; outline: as §3
MDA-MB-231 = assay: Cytotoxicity against human MDA-MB-231 cells assessed as cell growth at 10 uM after 48 hrs by SRB assay relative to control; settings: MDA-MB-231, 48 h, read-out: Activity; outline: as §2
[1] = Cytotoxicity against human Hs578T cells assessed as cell growth at 10 uM after 48 hrs by SRB assay relative to control; settings: Hs-578T, read-out: Activity; outline: as §1
T47D = assay: Cytotoxicity against human T47D cells assessed as cell growth at 10 uM after 48 hrs by SRB assay relative to control; settings: read-out: Activity; outline: as §3
MDA-MB-468 = assay: Cytotoxicity against human MDA-MB-468 cells assessed as cell growth at 10 uM after 48 hrs by SRB assay relative to control; settings: MDA-MB-468, 48 h, read-out: Activity; outline: as §2
CCRF-CEM = assay: Cytotoxicity against human CCRF-CEM cells assessed as cell growth at 10 uM after 48 hrs by SRB assay relative to control; settings: read-out: Activity; outline: as §1
HL-60(TB) = assay: Cytotoxicity against human HL-60(TB) cells assessed as cell growth at 10 uM after 48 hrs by SRB assay relative to control; settings: HL-60, 48 h, read-out: Activity
Outline: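 NCI Developmental Therapeutics Program 60-cell-line screen, first stage: a single dose of 10 μM against the panel, reported as percentage growth.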

MOLT-4 = assay: Cytotoxicity against human MOLT4 cells assessed as cell growth at 10 uM after 48 hrs by SRB assay relative to control; settings: MOLT-4, 48 h, read-out: Activity; outline: as §2
[2] = Cytotoxicity against human EKVX cells assessed as cell growth at 10 uM after 48 hrs by SRB assay relative to control; settings: read-out: Activity; outline: as §1
NCI-H322M = assay: Cytotoxicity against human NCI-H322M cells assessed as cell growth at 10 uM after 48 hrs by SRB assay relative to control; settings: read-out: Activity; outline: as §2
NCI-H460 = assay: Cytotoxicity against human NCI-H460 cells assessed as cell growth at 10 uM after 48 hrs by SRB assay relative to control; settings: NCI-H460, 48 h, read-out: Activity; outline: as §2
COLO 205 = assay: Cytotoxicity against human COLO205 cells assessed as cell growth at 10 uM after 48 hrs by SRB assay relative to control; settings: COLO 205, 48 h, read-out: Activity; outline: as §1
HCT-15 = assay: Cytotoxicity against human HCT15 cells assessed as cell growth at 10 uM after 48 hrs by SRB assay relative to control; settings: HCT-15, 48 h, read-out: Activity; outline: as §1
SF-268 = assay: Cytotoxicity against human SF268 cells assessed as cell growth at 10 uM after 48 hrs by SRB assay relative to control; settings: SF-268, 48 h, read-out: Activity; outline: as §2
SF-295 = assay: Cytotoxicity against human SF295 cells assessed as cell growth at 10 uM after 48 hrs by SRB assay relative to control; settings: SF-295, 48 h, read-out: Activity; outline: as §2
SNB-75 = assay: Cytotoxicity against human SNB75 cells assessed as cell growth at 10 uM after 48 hrs by SRB assay relative to control; settings: SNB-75, 48 h, read-out: Activity; outline: as §3
LOX IMVI = assay: Cytotoxicity against human LOXIMVI cells assessed as cell growth at 10 uM after 48 hrs by SRB assay relative to control; settings: read-out: Activity; outline: as §1
OVCAR-5 = assay: Cytotoxicity against human OVCAR5 cells assessed as cell growth at 10 uM after 48 hrs by SRB assay relative to control; settings: OVCAR-5, 48 h, read-out: Activity; outline: as §2
ACHN = assay: Cytotoxicity against human ACHN cells assessed as cell growth at 10 uM after 48 hrs by SRB assay relative to control; settings: read-out: Activity; outline: as §1
HT-29 = assay: Cytotoxicity against human HT-29 cells assessed as cell growth at 10 uM after 48 hrs by SRB assay relative to control; settings: HT-29, 48 h, read-out: Activity; outline: as §1

SMILES	growth at 10 µM (Malme-3M)	growth at 10 µM (SK-MEL-2)	growth at 10 µM (UACC-62)	growth at 10 µM (IGROV-1)	growth at 10 µM (OVCAR-3)	growth at 10 µM (OVCAR-4)	growth at 10 µM (NCI/ADR-RES)	growth at 10 µM (786-0)	growth at 10 µM (CAKI-1)	growth at 10 µM (RXF 393)	growth at 10 µM (TK-10)	growth at 10 µM (MDA-MB-231)	growth at 10 µM [1]	growth at 10 µM (T47D)	growth at 10 µM (MDA-MB-468)	growth at 10 µM (CCRF-CEM)	growth at 10 µM (HL-60(TB))	growth at 10 µM (MOLT-4)	growth at 10 µM [2]	growth at 10 µM (NCI-H322M)	other results
O=C1c2ccccc2C(=O)c2c1cc(SCc1ccccc1)c1nsnc21	80.8%	-3.95%	43.1%	43.9%	25.3%	-68.2%	62.3%	92.6%	73.8%	68.1%	130%	-13.4%	60%	-46.1%	-85.3%	0.65%	70.3%	-21%	95%	98.4%	growth at 10 µM (SK-MEL-5): 22.5%; growth at 10 µM (NCI-H460): 92%; growth at 10 µM (COLO 205): 103%; growth at 10 µM (HCT-15): 54.7%; growth at 10 µM (SF-268): 56%; growth at 10 µM (SF-295): 91.6%; growth at 10 µM (SNB-75): 39.6%; growth at 10 µM (LOX IMVI): 7.49%
O=C1c2ccccc2C(=O)c2c1ccc1nsnc21	-71.6%	-73.2%	-82.3%	-88.3%	-15.5%	-94.4%	-2.53%	-26%	1.97%	20.1%	97%	-17.3%	7.4%	-45.5%	-73.2%	-30.8%	-21.8%	-40.1%	103%	126%	growth at 10 µM (SK-MEL-5): 8.52%; growth at 10 µM (OVCAR-5): -20.1%; growth at 10 µM (ACHN): -94.3%; growth at 10 µM (NCI-H460): 77.4%; growth at 10 µM (COLO 205): 112%; growth at 10 µM (HCT-15): 1.48%; growth at 10 µM (HT-29): 117%; growth at 10 µM (SF-268): 16.3%; growth at 10 µM (SF-295): 126%; growth at 10 µM (SNB-75): 79%; growth at 10 µM (LOX IMVI): -50.6%
CC(C)Sc1cc2c(c3nsnc13)C(=O)c1ccccc1C2=O	-86%	-55.6%	-57.1%	-32.9%	-60.3%	-100%	-24.9%	12.4%	-5.68%	13.6%	30.3%	-35.9%	-9.16%	-24.4%	-78.8%	-45%	-41.2%	-54.6%	-6.58%	-0.8%	growth at 10 µM (SK-MEL-5): -99.2%; growth at 10 µM (OVCAR-5): -27.9%; growth at 10 µM (ACHN): 0.8%; growth at 10 µM (NCI-H460): 4.92%; growth at 10 µM (COLO 205): 102%; growth at 10 µM (HCT-15): 15.3%; growth at 10 µM (HT-29): 48.1%; growth at 10 µM (SF-268): 7.06%; growth at 10 µM (SF-295): -16.6%; growth at 10 µM (SNB-75): 9.12%; growth at 10 µM (LOX IMVI): -21.6%
O=C1c2ccccc2C(=O)c2c1cc(Sc1ccc(Cl)cc1)c1nsnc21	105%	109%	90.7%	84.9%	119%	76.8%	102%	109%	87%	118%	140%	89%	103%	85%	46.1%	79.3%	87.3%	59.2%	94.8%	99.5%	growth at 10 µM (NCI-H460): 103%; growth at 10 µM (COLO 205): 121%; growth at 10 µM (HCT-15): 98.1%; growth at 10 µM (SF-268): 105%; growth at 10 µM (SF-295): 97.3%; growth at 10 µM (SNB-75): 91.7%; growth at 10 µM (LOX IMVI): 83.2%
